KDM4C_inh: blocks human GASC-1 (KDM4C) demethylase activity | 96,000 tested, 0.15% active | GST-KDM4C 2-372, H3K9me3 peptide, LANCE TR-FRET | inhibition, % at 12.5 µM | Q9H3R0;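 active means mean replicate inhibition above about 25%, with at least 55% of replicates also reaching it, limit read from the data, passing the limit was not always enough; inconclusive means only one of those two conditions met; inactive means neither condition met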
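material = GST-tagged GASC-1 (JMJD2C) catalytic fragment, aa 2-372 | amount = enzyme final amount 10 nM | medium = HEPES buffer, pH 7.5, plus ascorbate | also added = H3K9me3 peptide substrate, Fe(II), 2-oxoglutarate | dosing = single dose | times = 30 min demethylation and 1 h detection at room temperature | detection = LANCE TR-FRET | read-out basis = Fall in 671/618 emission ratio as inhibition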
T_cruzi_growth-1: inhibitors of T. cruzi proliferation; 77,000 tested, 5.9% active; AID 624255; inhibition, % at 8.34 µM; T. cruzi beta-gal in NIH3T3, GalScreen luminescence, 90 h;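 active means mean inhibition above about 93%, with at least 55% of replicates each passing it, limit read from the data, passing the limit was not always enough; inconclusive means only one of those two conditions holds; inactive means neither condition holds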
Pf_Dd2_inh: inhibitors of Plasmodium falciparum Dd2 growth. P. falciparum Dd2 growth, SYBR Green, 72 h; hits give low values. activity change, % at 10 µM. 94,000 tested, 2.3% active. AID 1159554; in the data active means activity change below about -80%; inconclusive means no clear call, values can overlap the other calls
IDH1_R132H_inh: IDH1 R132H (human) inhibition | O75874 | IDH1 R132H reductase, diaphorase/resazurin fluorescence, 60 min | inhibition, % at 10 µM | 70,000 tested, 0.18% active | AID 624101; in the data active means inhibition above about 34%; inconclusive means no clear call, values can overlap the other calls; inactive means below about 11%
Target sequence (O75874 whole entry R132H): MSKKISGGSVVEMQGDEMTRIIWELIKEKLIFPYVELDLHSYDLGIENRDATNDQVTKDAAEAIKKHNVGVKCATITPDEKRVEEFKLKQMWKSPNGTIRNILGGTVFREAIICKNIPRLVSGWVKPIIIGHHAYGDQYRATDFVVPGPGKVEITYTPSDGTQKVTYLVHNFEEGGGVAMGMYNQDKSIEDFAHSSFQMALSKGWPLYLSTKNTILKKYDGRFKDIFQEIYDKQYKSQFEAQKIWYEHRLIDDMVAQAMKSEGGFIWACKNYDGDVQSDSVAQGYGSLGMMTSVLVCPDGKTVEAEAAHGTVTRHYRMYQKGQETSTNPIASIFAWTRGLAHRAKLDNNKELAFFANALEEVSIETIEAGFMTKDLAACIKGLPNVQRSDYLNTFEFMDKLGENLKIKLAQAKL
T_cruzi_growth-2: Trypanosoma cruzi proliferation inhibition; 5,600 tested, 72% active; inhibition, % at 8.35 µM; shares compounds with T_cruzi_growth-1; T. cruzi beta-gal in NIH3T3, GalScreen luminescence, 90 h;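 active means mean replicate inhibition above about 95% and at least 55% of replicates individually reaching it, limit read from the data; inconclusive means only one of the two criteria is met; inactive means neither criterion is met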
T_cruzi_growth-3: blocks T. cruzi growth in NIH3T3 host cells. 5,600 tested, 21% active. T. cruzi beta-gal in NIH3T3, GalScreen luminescence, 90 h. shares compounds with T_cruzi_growth-1. AID 651740. inhibition, % at 2.09 µM;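 active means mean inhibition above about 95%, with at least 55% of replicates also reaching it, limit read from the data; inconclusive means meets just one of the two conditions; inactive means meets neither condition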
NIH3T3_tox: NIH/3T3 (mouse) viability loss; NIH/3T3 viability, CellTiter-Glo ATP luminescence, 90 h; 5,600 tested, 14% active; shares compounds with T_cruzi_growth-1; AID 651742; cytotoxicity (signal decrease), % at 8.35 µM;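 active means mean signal decrease across replicates above about 35% based on untreated-well scatter, with enough replicates individually passing, limit read from the data; inconclusive means no rule stated though some were filed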
NIH3T3_tox_2: NIH/3T3 (mouse) viability loss; shares compounds with T_cruzi_growth-1; NIH/3T3 viability, CellTiter-Glo ATP luminescence, 90 h; inhibition, % at 24.9 µM; 5,600 tested, 56% active;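 active means mean loss of cell viability signal at or above a set limit, and enough replicates individually reaching it; inconclusive means meets only the mean limit or only the replicate share; inactive means meets neither condition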
Numbers stand for hits; i = inactive; ? = inconclusive; nt = no result given; ! = not active in a repeat. In the library only some 5.8% were active in any assay of this set; here they are far more common.

SMILES KDM4C_inh T_cruzi_growth-1 Pf_Dd2_inh IDH1_R132H_inh T_cruzi_growth-2 T_cruzi_growth-3 NIH3T3_tox NIH3T3_tox_2
O=C(C[C@H]1CC[C@H]2[C@@H](COC[C@H](O)CN2Cc2cccc(Cl)c2)O1)N1CCCCC1 i 122 i nt i i i i
O=C(C[C@@H]1CC[C@H]2[C@@H](COC[C@H](O)CN2Cc2ccccc2)O1)N1CCOCC1 i i i nt nt nt nt nt
C[C@H](CO)N1C[C@H](C)[C@@H](CN(C)C(=O)Nc2ccccc2)Oc2ncc(Br)cc2C1=O i i i i nt nt nt nt
C[C@@H]1CCCCO[C@H](CN(C)C(=O)Nc2ccc3c(c2)OCO3)[C@H](C)CN([C@@H](C)CO)C(=O)c2cc(NC(=O)Cc3ccccc3)ccc2O1 i ? i i ? i i i
O=S(=O)(Cc1ccccc1)N1CCCCN2[C@H](C1)[C@@H](c1ccc(C#Cc3ccccc3)cc1)[C@@H]2CO i 101 i nt 105 112 i 68
Cc1noc(C)c1S(=O)(=O)N(C)C[C@H]1OCCCC[C@@H](C)Oc2ccc(NC(=O)Nc3ccc4c(c3)OCO4)cc2C(=O)N([C@H](C)CO)C[C@@H]1C i 103 i i ? i i 45
C[C@@H]1CCCCO[C@H](CN(C)C(=O)c2ccncc2)[C@@H](C)CN([C@@H](C)CO)C(=O)c2cc(NC(=O)c3ccncc3)ccc2O1 i 101 i i i i i i
O=C(Nc1nccs1)[C@@H]1[C@@H](CO)[C@@H]2Cn3c(cccc3=O)[C@@H]2N1C(=O)C1CCC1 i 101 i nt i i i i
Cc1ccccc1NC(=O)Nc1ccc2c(c1)C(=O)N(C)[C@H]1CC[C@@H](CC(=O)O)O[C@H]1CO2 i i i nt nt nt nt nt
C[C@H](CO)N1C[C@H](C)[C@H](CN(C)C(=O)CN(C)C)Oc2ncc(C#Cc3ccccc3)cc2C1=O i i i i nt nt nt nt
Cc1noc(C)c1S(=O)(=O)N(C)C[C@H]1OCCCC[C@H](C)Oc2ccc(NC(=O)Nc3ccc4c(c3)OCO4)cc2C(=O)N([C@@H](C)CO)C[C@@H]1C i ? i i 106 i i i
CN(C)C(=O)c1ccc(-c2ccccc2[C@@H]2[C@@H](C#N)N(C(=O)C3CCC3)[C@@H]2CO)cc1 i nt i nt nt nt nt nt
CC(C)CC#Cc1ccc2c(c1)O[C@@H](CN(C)Cc1cccnc1)[C@H](C)CN([C@@H](C)CO)S2(=O)=O i i nt i nt nt nt nt
C[C@@H]1CCCCO[C@H](CN(C)C(=O)Cc2ccccc2)[C@H](C)CN([C@@H](C)CO)C(=O)c2cc(NC(=O)Nc3cccc4ccccc34)ccc2O1 i 101 i nt 105 i i i
Cc1ccccc1-c1ccc([C@@H]2[C@H]3CN(C(=O)Nc4ccc(F)cc4)CCCCN3[C@H]2CO)cc1 i 107.0 i nt i 104.8 ? 106.1
COC(=O)C[C@H]1C[C@@H]2c3cc(NC(=O)Nc4ccc(C(F)(F)F)cc4)ccc3O[C@@H]2[C@@H](CO)O1 i 104 i i 108 i i 25
COc1ccc(S(=O)(=O)N(C)C[C@@H]2OCCCC[C@H](C)Oc3ccc(NC(=O)Nc4ccc5c(c4)OCO5)cc3C(=O)N([C@H](C)CO)C[C@@H]2C)cc1 i 103 -81 nt 107 i i i
COc1ccc(S(=O)(=O)N(C)C[C@H]2Oc3cc(C4=CCCC4)ccc3S(=O)(=O)N([C@H](C)CO)C[C@@H]2C)cc1 i i i i nt nt nt nt
N#C[C@@H]1[C@H](c2ccc(-c3cccc(F)c3)cc2)[C@H](CO)N1C(=O)NC1CCCC1 i 97 i nt 109 104 i i
COc1ccc2c3c(n(C)c2c1)[C@H](CO)N(CC1CCCC1)CC31CCN(Cc2nccs2)CC1 i nt i nt nt nt nt nt
CC(C)C#Cc1ccc([C@@H]2[C@H]3CN(C(=O)Nc4ccccc4)CCCCN3[C@H]2CO)cc1 i ? i nt i i 88.1 105.9
Cc1cccc(-c2ccc([C@@H]3[C@@H](CO)N4CCCCN(C(=O)c5ccncc5)C[C@@H]34)cc2)c1 i i i nt nt nt nt nt
C[C@H](CO)N1C[C@H](C)[C@H](CN(C)C(=O)Nc2ccc(F)cc2)OCCCC[C@H](C)Oc2ccc(NC(=O)Nc3ccc4c(c3)OCO4)cc2C1=O i i i i nt nt nt nt
COc1cccc(-c2ccc3c(c2)O[C@@H](CN(C)C(=O)C2CC2)[C@@H](C)CN([C@H](C)CO)S3(=O)=O)c1 i 105 i nt i i i 63
C[C@@H]1CN([C@H](C)CO)S(=O)(=O)c2ccc(-c3ccncc3)cc2O[C@H]1CN(C)Cc1cncnc1 i 107 i i 97 i i 53
SMILES KDM4C_inh T_cruzi_growth-1 Pf_Dd2_inh IDH1_R132H_inh T_cruzi_growth-2 T_cruzi_growth-3 NIH3T3_tox NIH3T3_tox_2
COc1ccc(S(=O)(=O)N(C)C[C@@H]2Oc3cc(C#CC4CCCCC4)ccc3S(=O)(=O)N([C@@H](C)CO)C[C@@H]2C)cc1 i 110.9! -84.0! i i i i 59.2
C/C=C/c1ccc([C@H]2[C@@H](CO)N3CCCCN(S(=O)(=O)c4ccc(OC)cc4)C[C@H]23)cc1 i i i nt nt nt nt nt
CCCN(C)C[C@H]1Oc2cc(C#CC3CCCC3)ccc2S(=O)(=O)N([C@@H](C)CO)C[C@H]1C i i i i nt nt nt nt
C[C@H]1CN([C@@H](C)CO)S(=O)(=O)c2ccc(C#Cc3ccc(F)cc3)cc2O[C@@H]1CN(C)C(=O)NC1CCCC1 i 117 i nt 101 i i 107
CCC(=O)N(C)C[C@@H]1Oc2cc(-c3ccccc3)ccc2S(=O)(=O)N([C@H](C)CO)C[C@@H]1C i i i i nt nt nt nt
COCC(=O)N1[C@H](C#N)[C@H](c2ccccc2)[C@H]1CO i i i nt nt nt nt nt
C[C@@H]1CCCCO[C@@H](CN(C)C(=O)Nc2cccc3ccccc23)[C@H](C)CN([C@H](C)CO)C(=O)c2cc(NC(=O)c3ccccc3)ccc2O1 i 103 i nt 101 ? i i
COc1ccc(NC(=O)Nc2ccc3c(c2)C(=O)N([C@@H](C)CO)C[C@H](C)[C@@H](CN(C)S(=O)(=O)c2ccc(C)cc2)OCCCC[C@@H](C)O3)cc1 i 97 -83 i 111 i i i
COc1cccc(-c2ccc3c(c2)O[C@@H](CN(C)C(=O)C2CC2)[C@@H](C)CN([C@@H](C)CO)S3(=O)=O)c1 i 105 i nt i i i 45

Bioassay records (PubChem)
